Source: the M2OR odorant receptor database

Legend:
Conditions in all cases: stereoisomer not certain
OR10H4 (Homo sapiens) = target: T1, OR10H4 (Homo sapiens) (UniProt Q8NGA5)
T1 sequence (whole entry): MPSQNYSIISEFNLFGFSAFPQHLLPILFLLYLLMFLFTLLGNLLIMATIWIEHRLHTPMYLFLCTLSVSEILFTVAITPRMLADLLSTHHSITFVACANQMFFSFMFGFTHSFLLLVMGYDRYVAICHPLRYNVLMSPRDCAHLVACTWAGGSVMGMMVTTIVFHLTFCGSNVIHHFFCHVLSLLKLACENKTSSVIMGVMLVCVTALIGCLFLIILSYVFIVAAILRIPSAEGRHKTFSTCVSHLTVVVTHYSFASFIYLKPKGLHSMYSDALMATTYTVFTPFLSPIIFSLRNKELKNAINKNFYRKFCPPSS
In short: (§1)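 Transient luciferase assays in mammalian cell lines were common, though methods varied by source. The values come from published papers and their supplementary material, with extra details from the original authors when needed. Responsive refers to a measured signal the original authors judged statistically different from baseline, and non-responsive (inactive) to the remainder.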

OR10H5 (Homo sapiens) = target: T2, OR10H5 (Homo sapiens) (UniProt Q8NGA6)
T2 sequence (whole entry): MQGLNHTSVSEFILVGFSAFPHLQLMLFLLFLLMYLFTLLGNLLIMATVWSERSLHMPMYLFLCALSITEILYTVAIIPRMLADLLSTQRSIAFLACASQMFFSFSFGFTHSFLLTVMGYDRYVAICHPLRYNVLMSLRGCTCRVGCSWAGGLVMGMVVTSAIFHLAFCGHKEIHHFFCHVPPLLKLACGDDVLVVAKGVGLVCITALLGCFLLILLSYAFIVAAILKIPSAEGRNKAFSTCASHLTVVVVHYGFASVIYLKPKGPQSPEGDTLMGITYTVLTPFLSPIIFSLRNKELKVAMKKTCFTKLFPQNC
In short: as §1

OR10J1 (Homo sapiens) = target: T3, OR10J1 (Homo sapiens) (UniProt P30954)
T3 sequence (whole entry): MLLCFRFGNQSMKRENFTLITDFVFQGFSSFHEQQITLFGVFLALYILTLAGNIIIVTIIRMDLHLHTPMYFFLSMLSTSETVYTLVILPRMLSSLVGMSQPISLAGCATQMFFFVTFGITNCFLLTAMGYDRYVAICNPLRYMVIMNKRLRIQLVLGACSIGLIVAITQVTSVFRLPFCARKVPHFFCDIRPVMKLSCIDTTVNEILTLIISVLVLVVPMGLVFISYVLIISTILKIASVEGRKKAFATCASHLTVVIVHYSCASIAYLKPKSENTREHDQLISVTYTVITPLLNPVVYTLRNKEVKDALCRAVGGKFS
In short: as §1

OR10J3 (Homo sapiens) = target: T4, OR10J3 (Homo sapiens) (UniProt Q5JRS4)
T4 sequence (whole entry): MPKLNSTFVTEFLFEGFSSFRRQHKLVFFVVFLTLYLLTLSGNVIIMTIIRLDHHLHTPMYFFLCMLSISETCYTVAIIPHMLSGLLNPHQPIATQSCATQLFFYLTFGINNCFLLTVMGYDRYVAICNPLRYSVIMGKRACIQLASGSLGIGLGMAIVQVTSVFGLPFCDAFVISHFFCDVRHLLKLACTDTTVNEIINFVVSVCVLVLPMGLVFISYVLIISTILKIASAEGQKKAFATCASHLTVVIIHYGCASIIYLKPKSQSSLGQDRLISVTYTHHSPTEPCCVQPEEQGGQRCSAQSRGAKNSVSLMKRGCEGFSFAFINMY
In short: as §1

OR10J5 (Homo sapiens) = target: T5, OR10J5 (Homo sapiens) (UniProt Q8NHC4)
T5 sequence (whole entry): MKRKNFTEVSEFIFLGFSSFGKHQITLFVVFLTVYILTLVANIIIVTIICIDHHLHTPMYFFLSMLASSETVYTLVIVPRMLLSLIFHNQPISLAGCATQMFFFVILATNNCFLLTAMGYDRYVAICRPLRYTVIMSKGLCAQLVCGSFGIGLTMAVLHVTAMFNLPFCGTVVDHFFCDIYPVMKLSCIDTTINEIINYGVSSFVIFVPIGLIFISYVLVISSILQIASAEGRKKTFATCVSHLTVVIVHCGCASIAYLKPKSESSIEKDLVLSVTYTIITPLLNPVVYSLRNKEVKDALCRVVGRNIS
In short: as §1

OR10K1 (Homo sapiens) = target: T6, OR10K1 (Homo sapiens) (UniProt Q8NGX5)
T6 sequence (whole entry): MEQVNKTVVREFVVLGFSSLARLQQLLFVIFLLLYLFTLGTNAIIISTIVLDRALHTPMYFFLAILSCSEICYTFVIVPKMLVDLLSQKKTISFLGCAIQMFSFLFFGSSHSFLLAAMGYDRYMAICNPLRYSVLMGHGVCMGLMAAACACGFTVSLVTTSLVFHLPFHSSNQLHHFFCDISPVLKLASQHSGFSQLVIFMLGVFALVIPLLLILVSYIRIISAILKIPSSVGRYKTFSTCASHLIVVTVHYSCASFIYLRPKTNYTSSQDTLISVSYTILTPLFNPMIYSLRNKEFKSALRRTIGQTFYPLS
In short: as §1

OR10P1 (Homo sapiens) = target: T7, OR10P1 (Homo sapiens) (UniProt Q8NGE3)
T7 sequence (whole entry): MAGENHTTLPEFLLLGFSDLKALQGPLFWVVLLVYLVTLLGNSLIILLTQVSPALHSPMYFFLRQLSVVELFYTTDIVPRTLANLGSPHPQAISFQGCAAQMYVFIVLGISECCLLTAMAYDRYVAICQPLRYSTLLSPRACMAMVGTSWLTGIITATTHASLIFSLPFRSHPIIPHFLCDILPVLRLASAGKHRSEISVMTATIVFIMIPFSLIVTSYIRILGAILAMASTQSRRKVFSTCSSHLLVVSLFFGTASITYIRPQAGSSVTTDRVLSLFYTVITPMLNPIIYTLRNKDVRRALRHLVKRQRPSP
In short: as §1

OR10Q1 (Homo sapiens) = target: T8, OR10Q1 (Homo sapiens) (UniProt Q8NGQ4)
T8 sequence (whole entry): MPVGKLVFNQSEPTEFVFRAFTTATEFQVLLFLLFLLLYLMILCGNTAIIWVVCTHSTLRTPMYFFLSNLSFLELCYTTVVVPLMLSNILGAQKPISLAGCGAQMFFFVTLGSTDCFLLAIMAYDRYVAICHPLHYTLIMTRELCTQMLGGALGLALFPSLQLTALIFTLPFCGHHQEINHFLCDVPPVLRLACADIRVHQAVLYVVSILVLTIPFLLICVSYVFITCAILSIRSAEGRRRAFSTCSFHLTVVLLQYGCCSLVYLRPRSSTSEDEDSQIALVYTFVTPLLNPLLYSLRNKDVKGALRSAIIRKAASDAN
In short: as §1

OR10R2 (Homo sapiens) = target: T9, OR10R2 (Homo sapiens) (UniProt Q8NGX6)
T9 sequence (whole entry): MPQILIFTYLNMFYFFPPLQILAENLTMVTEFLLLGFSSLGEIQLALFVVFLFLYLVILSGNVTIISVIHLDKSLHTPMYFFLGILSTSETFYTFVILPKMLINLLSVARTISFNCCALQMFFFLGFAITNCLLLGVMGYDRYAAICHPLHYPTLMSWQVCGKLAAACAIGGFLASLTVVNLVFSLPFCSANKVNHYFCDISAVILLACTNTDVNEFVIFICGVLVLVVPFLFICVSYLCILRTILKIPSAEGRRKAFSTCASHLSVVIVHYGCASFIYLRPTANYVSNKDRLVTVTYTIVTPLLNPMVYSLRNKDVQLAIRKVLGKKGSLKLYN
In short: as §1

OR10S1 (Homo sapiens) = target: T10, OR10S1 (Homo sapiens) (UniProt Q8NGN2)
T10 sequence (whole entry): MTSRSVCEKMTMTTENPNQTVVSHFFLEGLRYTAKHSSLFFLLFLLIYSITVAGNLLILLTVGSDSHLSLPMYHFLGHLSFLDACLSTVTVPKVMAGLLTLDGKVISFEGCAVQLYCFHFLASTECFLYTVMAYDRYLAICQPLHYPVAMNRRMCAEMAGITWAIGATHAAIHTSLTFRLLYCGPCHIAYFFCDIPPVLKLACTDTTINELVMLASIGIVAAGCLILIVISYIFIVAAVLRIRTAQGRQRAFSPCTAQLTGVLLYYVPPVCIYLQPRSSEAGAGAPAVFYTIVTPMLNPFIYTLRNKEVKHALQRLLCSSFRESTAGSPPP
In short: as §1

OR10T2 (Homo sapiens) = target: T11, OR10T2 (Homo sapiens) (UniProt Q8NGX3)
T11 sequence (whole entry): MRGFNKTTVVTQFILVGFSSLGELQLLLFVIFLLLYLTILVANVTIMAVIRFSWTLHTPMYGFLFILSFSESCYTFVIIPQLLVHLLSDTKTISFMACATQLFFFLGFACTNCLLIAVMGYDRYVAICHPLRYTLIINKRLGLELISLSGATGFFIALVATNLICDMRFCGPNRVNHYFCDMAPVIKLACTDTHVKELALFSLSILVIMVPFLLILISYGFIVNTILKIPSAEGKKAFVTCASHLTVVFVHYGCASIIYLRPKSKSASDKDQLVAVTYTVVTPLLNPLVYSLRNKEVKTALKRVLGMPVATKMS
In short: as §1

OR10V1 (Homo sapiens) = target: T12, OR10V1 (Homo sapiens) (UniProt Q8NGI7)
T12 sequence (whole entry): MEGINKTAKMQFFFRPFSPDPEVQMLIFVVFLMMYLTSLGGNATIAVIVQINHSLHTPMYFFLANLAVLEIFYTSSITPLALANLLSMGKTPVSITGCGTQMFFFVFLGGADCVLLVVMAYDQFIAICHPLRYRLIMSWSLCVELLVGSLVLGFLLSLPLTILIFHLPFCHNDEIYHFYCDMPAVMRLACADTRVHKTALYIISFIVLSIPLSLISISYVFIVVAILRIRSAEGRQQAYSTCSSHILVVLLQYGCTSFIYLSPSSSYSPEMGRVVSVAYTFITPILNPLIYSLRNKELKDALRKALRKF
In short: as §1

OR10W1 (Homo sapiens) = target: T13, OR10W1 (Homo sapiens) (UniProt Q8NGF6)
T13 sequence (whole entry): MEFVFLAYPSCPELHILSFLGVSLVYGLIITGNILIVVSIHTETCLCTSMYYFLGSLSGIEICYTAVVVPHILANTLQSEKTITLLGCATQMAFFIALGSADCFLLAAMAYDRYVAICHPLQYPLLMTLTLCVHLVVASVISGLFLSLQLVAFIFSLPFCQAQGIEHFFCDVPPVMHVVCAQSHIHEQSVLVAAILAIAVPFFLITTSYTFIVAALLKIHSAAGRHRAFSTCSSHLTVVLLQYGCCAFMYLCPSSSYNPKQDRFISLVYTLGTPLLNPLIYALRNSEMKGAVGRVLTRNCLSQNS
In short: as §1

OR10X1 (Homo sapiens) = target: T14, OR10X1 (Homo sapiens) (UniProt Q8NGY0)
T14 sequence (whole entry): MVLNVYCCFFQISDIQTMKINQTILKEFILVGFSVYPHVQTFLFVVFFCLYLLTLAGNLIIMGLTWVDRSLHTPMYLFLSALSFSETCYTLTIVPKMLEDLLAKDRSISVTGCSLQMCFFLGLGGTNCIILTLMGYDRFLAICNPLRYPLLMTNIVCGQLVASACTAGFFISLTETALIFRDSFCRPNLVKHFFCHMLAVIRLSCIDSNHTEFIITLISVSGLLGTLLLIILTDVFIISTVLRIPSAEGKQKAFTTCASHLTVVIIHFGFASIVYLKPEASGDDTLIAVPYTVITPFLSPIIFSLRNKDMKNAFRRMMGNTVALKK
In short: as §1

OR10Z1 (Homo sapiens) = target: T15, OR10Z1 (Homo sapiens) (UniProt Q8NGY1)
T15 sequence (whole entry): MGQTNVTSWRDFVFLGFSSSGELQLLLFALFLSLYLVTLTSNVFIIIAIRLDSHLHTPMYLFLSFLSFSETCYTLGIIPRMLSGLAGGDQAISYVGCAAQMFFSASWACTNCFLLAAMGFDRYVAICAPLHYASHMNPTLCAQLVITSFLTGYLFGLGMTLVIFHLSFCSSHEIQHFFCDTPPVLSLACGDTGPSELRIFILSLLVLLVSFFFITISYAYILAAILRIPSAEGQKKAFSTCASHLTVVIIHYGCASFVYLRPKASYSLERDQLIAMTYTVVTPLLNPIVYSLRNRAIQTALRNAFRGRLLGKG
In short: as §1

OR11A1 (Homo sapiens) = target: T16, OR11A1 (Homo sapiens) (UniProt Q9GZK7)
T16 sequence (whole entry): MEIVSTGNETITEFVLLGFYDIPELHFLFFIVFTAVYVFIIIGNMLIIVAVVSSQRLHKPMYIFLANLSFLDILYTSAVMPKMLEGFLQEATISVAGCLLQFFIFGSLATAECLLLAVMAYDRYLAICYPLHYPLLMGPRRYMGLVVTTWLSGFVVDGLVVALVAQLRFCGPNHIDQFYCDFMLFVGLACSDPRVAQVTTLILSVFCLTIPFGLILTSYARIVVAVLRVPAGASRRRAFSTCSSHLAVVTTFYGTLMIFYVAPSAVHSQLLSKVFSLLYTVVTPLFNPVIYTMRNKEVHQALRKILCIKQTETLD
In short: as §1

OR11G2 (Homo sapiens) = target: T17, OR11G2 (Homo sapiens) (UniProt Q8NGC1)
T17 sequence (whole entry): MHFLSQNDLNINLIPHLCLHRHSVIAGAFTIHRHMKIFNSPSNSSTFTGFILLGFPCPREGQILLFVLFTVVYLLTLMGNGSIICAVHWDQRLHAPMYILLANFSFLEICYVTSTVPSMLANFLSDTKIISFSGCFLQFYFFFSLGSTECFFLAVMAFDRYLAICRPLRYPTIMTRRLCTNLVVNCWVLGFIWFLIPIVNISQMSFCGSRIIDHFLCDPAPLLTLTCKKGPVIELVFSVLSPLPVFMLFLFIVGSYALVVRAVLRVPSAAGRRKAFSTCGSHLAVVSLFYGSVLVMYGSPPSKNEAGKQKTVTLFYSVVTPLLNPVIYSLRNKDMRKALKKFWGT
In short: as §1

OR11H1 (Homo sapiens) = target: T18, OR11H1 (Homo sapiens) (UniProt Q8NG94)
T18 sequence (whole entry): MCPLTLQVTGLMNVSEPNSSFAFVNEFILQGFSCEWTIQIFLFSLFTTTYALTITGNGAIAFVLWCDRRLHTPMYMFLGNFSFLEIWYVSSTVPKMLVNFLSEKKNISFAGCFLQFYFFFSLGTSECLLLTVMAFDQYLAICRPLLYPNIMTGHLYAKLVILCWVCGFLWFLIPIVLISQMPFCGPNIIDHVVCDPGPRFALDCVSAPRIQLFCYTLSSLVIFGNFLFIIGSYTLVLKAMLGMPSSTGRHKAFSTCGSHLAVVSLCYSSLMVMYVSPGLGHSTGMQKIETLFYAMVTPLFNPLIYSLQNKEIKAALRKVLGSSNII
In short: as §1

Measured: odorant receptor agonist call;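 further: active if original authors judged signal statistically different from baseline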

CCC1OC(=O)C(O)=C1C (stereo not drawn)
inactive: all assays above
